ChEMBL document CHEMBL1135994, “Potent, novel in vitro inhibitors of the Pseudomonas aeruginosa deacetylase LpxC” (J Med Chem, 2002)

target: T1, UDP-3-O-acyl-N-acetylglucosamine deacetylase (Pseudomonas aeruginosa (strain ATCC 15692 / PAO1 / 1C / PRS 101 / LMG12228), UniProt P47205); experiment: Inhibition of Pseudomonas aeruginosa UDP-3-O-acyl-N-acetylglucosamine Deacetylase (LpxC) in vitro.
T1 sequence (P47205 whole entry): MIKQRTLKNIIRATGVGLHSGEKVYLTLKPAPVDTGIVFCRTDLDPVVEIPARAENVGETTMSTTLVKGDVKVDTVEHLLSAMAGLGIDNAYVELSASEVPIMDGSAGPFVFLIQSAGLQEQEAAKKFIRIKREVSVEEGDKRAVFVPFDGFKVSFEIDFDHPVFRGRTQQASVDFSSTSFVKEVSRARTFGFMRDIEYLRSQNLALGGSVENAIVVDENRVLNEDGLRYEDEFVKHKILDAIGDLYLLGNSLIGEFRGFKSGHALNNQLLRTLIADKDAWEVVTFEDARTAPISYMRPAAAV
Outline: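 Purified recombinant P. aeruginosa LpxC (IPTG-induced, zinc-reconstituted) at 2 nM incubated with 150 nM [3H-acetyl]-UDP-3-O-(R-3-hydroxydecanoyl)-GlcNAc for 90 min at room temperature (22 °C). Buffer is sodium phosphate pH 7.5 with 1 mg/mL BSA. Stopped with activated charcoal suspension. Released [3H]-acetate in the clarified supernatant counted by scintillation. 5 mM EDTA controls define nonspecific tritium release. IC50 determined.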

IC50 [µM] | Compound
> 50 | O=C(NC(CO)C(=O)NO)c1ccc(F)cc1 (stereo not drawn)
1.2 | Cc1cc(C2=NC(C(=O)NO)CO2)ccc1F (stereo not drawn)
62.5 | O=C(NO)C1CSC(c2ccc(F)cc2)=N1 (stereo not drawn)
0.19 | CC(C)=CCOc1ccc(C2=NC(C(=O)NO)CO2)cc1OC(F)(F)F (stereo not drawn)
25 | O=C(NO)C1COC(c2cc(F)cc(C(F)(F)F)c2)=N1 (stereo not drawn)
6 | O=C(NO)C1COC(c2cccc(OC(F)(F)F)c2)=N1 (stereo not drawn)
31.2 | O=C(NO)C1CCOC(c2cc3cc(F)ccc3[nH]2)=N1 (stereo not drawn)
30 | O=C(NO)C1COC(c2ccc(OC(F)(F)F)c(Cl)c2)=N1 (stereo not drawn)
0.12 | C=CCOc1ccc(C2=NC(C(=O)NO)CO2)cc1OC(F)(F)F (stereo not drawn)
9 | COc1c(F)cc(C2=NC(C(=O)NO)CO2)cc1Br (stereo not drawn)
0.3 | O=C(NO)C1COC(c2[nH]c3ccc(F)cc3c2Cl)=N1 (stereo not drawn)
> 50 | Cc1ccc(C(=O)NC(CO)C(=O)NO)cc1 (stereo not drawn)
5 | O=C(NO)C1COC(c2ccc(OC(F)(F)F)cc2)=N1 (stereo not drawn)
7.8 | O=C(NO)C1COC(c2ccc(C(F)(F)F)cc2)=N1 (stereo not drawn)
2.7 | O=C(NO)C1COC(c2ccc(Br)cc2)=N1 (stereo not drawn)
0.28 | CCCc1ccc(-c2ccc(C3=NC(C(=O)NO)CO3)cc2)cc1 (stereo not drawn)
4.9 | CN(C)c1ccc(C2=NC(C(=O)NO)CO2)cc1 (stereo not drawn)
10 | CCCCn1nc(C2=NC(C(=O)NO)CO2)c2ccccc21 (stereo not drawn)
5.4 | O=C(NO)C1COC(c2ccc([N+](=O)[O-])cc2)=N1 (stereo not drawn)
2.5 | O=C(NO)C1COC(c2cccc(C(F)(F)F)c2)=N1 (stereo not drawn)
2.2 | C=CCOc1ccc(C2=NC(C(=O)NO)CO2)cc1C(F)(F)F (stereo not drawn)

IC50 [µM] | Compound
5.6 | C=CCCOc1ccc(C2=NC(C(=O)NO)CO2)cc1 (stereo not drawn)
5.5 | O=C(NO)C1COC(c2[nH]nc3ccccc23)=N1 (stereo not drawn)
> 50 | CCCc1cc(C(=O)NC(CO)C(=O)NO)cc(OC(F)(F)F)c1OC (stereo not drawn)
21.7 | O=C(NO)C1CSC(c2ccc(OC(F)(F)F)cc2)=N1 (stereo not drawn)
0.56 | O=C(NO)C1COC(c2ccc(COc3cccc([N+](=O)[O-])c3)cc2)=N1 (stereo not drawn)
> 60 | Cc1c(C2=NC(C(=O)NO)CS2)cnn1-c1ccccc1 (stereo not drawn)
> 30 | O=C(NO)C1COC(c2cnn(-c3ccccc3)c2C(F)(F)F)=N1 (stereo not drawn)
> 50 | Cc1ccc(C2=NC(C(=O)NO)CCO2)cc1 (stereo not drawn)
> 30 | O=C(NO)C1COC(c2ccc(O)cc2)=N1 (stereo not drawn)
3.9 | C=CCCOc1ccc(C(=O)NC(CO)C(=O)NO)cc1 (stereo not drawn)
17.8 | CCCc1cc(C2=NC(C(=O)NO)CS2)cc(OC(F)(F)F)c1OC (stereo not drawn)
0.84 | O=C(NO)C1COC(c2ccc(OCc3cccc(C(F)(F)F)c3)c(F)c2)=N1 (stereo not drawn)
> 30 | CC(=O)Nc1ccc(C2=NC(C(=O)NO)CO2)cc1 (stereo not drawn)
7.5 | C=CCOc1ccc(C(=O)NC(CO)C(=O)NO)cc1OC(F)(F)F (stereo not drawn)
46 | CCOc1cc(C(=O)NC(CO)C(=O)NO)ccc1F (stereo not drawn)
0.16 | COc1ccc(C2=NC(C(=O)NO)CO2)cc1OC(F)(F)F (stereo not drawn)
13 | O=C(NC(CO)C(=O)NO)c1n[nH]c2ccccc12 (stereo not drawn)
38.5 | Cc1ccc(C2=NC(C(=O)NO)CS2)cc1 (stereo not drawn)
21.2 | O=C(NO)C1CCOC(c2ccc(F)c(C(F)(F)F)c2)=N1 (stereo not drawn)
1.4 | C=CCOc1ccc(C2=NC(C(=O)NO)CO2)cc1F (stereo not drawn)
12 | CCCCn1nc2ccccc2c1C1=NC(C(=O)NO)CO1 (stereo not drawn)

IC50 [µM] | Compound
4.9 | O=C(NO)C1COC(c2ccc(F)c(Br)c2)=N1 (stereo not drawn)
18 | CC(=O)c1ccc(C2=NC(C(=O)NO)CO2)cc1 (stereo not drawn)
5.5 | O=C(NO)C1COC(c2ccc(I)cc2)=N1 (stereo not drawn)
7.3 | CCCCc1ccc(C2=NC(C(=O)NO)CO2)cc1 (stereo not drawn)
20 | Cc1ccc(C2=NC(C(=O)NO)CO2)cc1 (stereo not drawn)
1 | CCOc1cc(C2=NC(C(=O)NO)CO2)ccc1F (stereo not drawn)
1.3 | O=C(NO)C1COC(c2ccc(F)c(C(F)(F)F)c2)=N1 (stereo not drawn)
9.6 | O=C(NO)C1COC(c2ccc(OCc3ccccc3C(F)(F)F)c(F)c2)=N1 (stereo not drawn)
0.96 | CCCc1cc(C2=NC(C(=O)NO)CO2)ccc1F (stereo not drawn)
1 | O=C(NO)C1COC(c2ccc(OCc3cccc([N+](=O)[O-])c3)cc2)=N1 (stereo not drawn)
> 30 | CCCCCCCOc1ccc(C2=NC(C(=O)NO)CO2)cc1 (stereo not drawn)
58.7 | C=CCCOc1ccc(C2=NC(C(=O)NO)CS2)cc1 (stereo not drawn)
6 | O=C(NO)C1COC(c2ccc(F)cc2)=N1 (stereo not drawn)
> 30 | Cc1c(C2=NC(C(=O)NO)CO2)cnn1-c1ccccc1 (stereo not drawn)
1.6 | O=C(NO)C1COC(c2cc3cc(F)ccc3[nH]2)=N1 (stereo not drawn)
0.5 | CCCc1cc(C2=NC(C(=O)NO)CO2)cc(OC(F)(F)F)c1OC (stereo not drawn)
3.3 | C=CCc1c(C)c(C2=NC(C(=O)NO)CO2)cc(F)c1OC (stereo not drawn)
> 10 | O=C(NO)C1COC(c2ccccc2OC(F)(F)F)=N1 (stereo not drawn)
0.35 | C=CCCOc1ccc(C2=NC(C(=O)NO)CO2)cc1OC(F)(F)F (stereo not drawn)
0.25 | O=C(NO)C1COC(c2ccc(OCc3cccc(F)c3)c(OC(F)(F)F)c2)=N1 (stereo not drawn)

Compound | IC50 [µM]
O=C(NO)C1COC(c2ccc(C(F)(F)F)nc2)=N1 (stereo not drawn) | 10
